Bioassay records: PubChem BioAssay, several laboratories
STAT3 inh-1: reduces IL-6 driven STAT3 reporter signal. U3A cells, IL-6 STAT3-luciferase reporter, luminescence; host cell line lacks STAT1. inhibition, % at 5.5 µM. 190,000 compounds, 0.89% hits;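 active means inhibition above the mean inhibition across all screened compounds plus 3 SD, cut at about 44% in these data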
STAT3 activator: STAT3 signaling activation | U3A cells, IL-6 STAT3-luciferase reporter, luminescence; 100% = signal with IL-6 EC80 alone | activation (% of control), % at 5.6 µM | 190,000 compounds, 0.91% hits | AID 871;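 active means activation above the screen-wide mean of compound activation plus 3 SD, cut at about 130% in these data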
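Material: human STAT1-deficient U3A cells with stable STAT3-luciferase reporter / Probe or stimulus: IL-6 stimulus at 33 ng/mL final / Schedule: 1 h compound pre-exposure, 6 h IL-6 stimulation, 37 °C / Technique: luminescence / Read-out basis: percent of IL-6-only median luminescence / Control set: IL-6-only high control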
PPC-1+TRAIL kill: kills PPC-1 cancer cells in the presence of TRAIL. PPC-1 cells + TRAIL, ATPLite viability luminescence. cell killing (% activity), % at 4 µM or 5 µM. 220,000 compounds, 0.41% hits. AID 1443;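 active means cell killing above 50% in the first pass at 4 µM, then a duplicate retest at 5 µM averaging 50% or more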
C8 TRAIL sens: caspase-8 TRAIL sensitization; NB7+C8 cells + TRAIL, ATPlite viability luminescence; inhibition (viability loss, TRAIL sensitization), % at 10 µM; 360,000 compounds, 1% hits; AID 624354;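 active means compounds causing at least 50% loss of cell viability in the single-dose screen, relative to plate controls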
HSP90 inh: inhibitors of HSP90 luciferase refolding in rabbit reticulocyte lysate; luciferase refolding luminescence, 3 h; inhibition, % at 5.6 µM; 290,000 compounds, 0.91% hits; AID 1789;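 active means inhibition above the screen-wide mean plus 3 SD, computed separately per campaign, cut at about 16% in these data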;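 further: inhibitors lower the luminescence because luciferase stays unfolded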
STAT1 inh: reduces IFN-gamma driven STAT1 reporter signal; 200,000 compounds, 0.35% hits; inhibition, % at 5.5 µM; NIH 3T3 STAT1-luciferase reporter, luminescence;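 active means inhibition above a set limit, the mean inhibition across all tested compounds plus 3 SD, cut at about 34% in these data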
STAT3 inh-2: STAT3 inhibition, confirmation assay | shares compounds with STAT3 inh-1 | U3A cells, IL-6 STAT3 luciferase reporter, luminescence; cell line lacks STAT1 | inhibition, % at 5.7 µM | 1,200 compounds, 45% hits;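 active means inhibition above the hit cutoff computed for the primary STAT3 screen, cut at about 44% in these data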
NFkB inh STAT3ct: counter-screen for STAT3 inhibitors: NF-kappaB inhibition. inhibition, % at 5.7 µM. AID 1308. 1,200 compounds, 36% hits. HEK293T NF-kB luciferase reporter, TNF-alpha induced. shares compounds with STAT3 inh-1;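 active means inhibition above the mean of solvent-only control wells plus 3 SD, cutoff set per campaign, cut at about 13% in these data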
STAT1 inh STAT3c: STAT1 inhibition in STAT3 inhibitor counter-screen. 1,200 compounds, 27% hits. inhibition, % at 5.7 µM. NIH 3T3 STAT1-luciferase reporter, IFN-gamma induced, luminescence. shares compounds with STAT3 inh-1;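 active means inhibition above the mean plus 3 SD of solvent-only control wells, limit set per screening run, cut at about 16% in these data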
Each line names hits and unclear results; the compound was inactive in the other large screens (follow-up assays come after a bar, where shown). Only some compounds are listed: those with a hit (about 2.3% of all), similar ones and a draw of the others.

c1ccc(C2(CNc3ccccn3)CCCC2)cc1	none
Clc1cccc(CN2CCCCCC2)c1	none (no result: STAT3 inh-1, STAT3 activator, PPC-1+TRAIL kill, STAT1 inh)
CCc1c(C)nc2ncnn2c1NCCc1ccc(OC)cc1	STAT3 inh-1 66.5 | STAT3 inh-2 65.4 | NFkB inh STAT3ct 28.1 | STAT1 inh STAT3c 25.8
c1ccc(C2=NNC(=NC3CC3)SC2)cc1	STAT3 inh-1 74 | STAT3 inh-2 inactive | NFkB inh STAT3ct inactive | STAT1 inh STAT3c inactive
Cc1ccc(/C=C/c2nc3ccccc3[nH]2)o1	STAT3 inh-1 53.7 | STAT3 inh-2 inactive | NFkB inh STAT3ct inactive | STAT1 inh STAT3c inactive
CCC1(C)Cc2c(sc(NC(=S)NC(=O)c3ccccc3)c2C#N)CO1 (stereo not given)	none
NC(=O)c1ccc2nc(NC(=O)c3ccc(N)cc3)sc2c1	none
COC(=O)COc1ccc2c(c1)O/C(=C\c1ccco1)C2=O	none (no result: STAT3 inh-1, STAT3 activator, PPC-1+TRAIL kill, STAT1 inh)
CCCCCCn1ccc(=N)cc1	STAT3 inh-1 70.1 | STAT3 inh-2 56.0 | NFkB inh STAT3ct 17.6 | STAT1 inh STAT3c inactive
CC(C)CCOC(=O)C1[C@H]2C(=O)N(Cc3cccs3)C[C@]23C=C[C@H]1O3 (stereo not given in full)	none
COc1ccc(-n2nc(C(=O)NCC(=O)NCCCN3CCOCC3)c3ccccc3c2=O)c(OC)c1	none (no result: STAT3 inh-1, STAT3 activator, PPC-1+TRAIL kill, STAT1 inh)
COc1ccccc1NS(=O)(=O)c1c(C(=O)N2CCCC2)c(C)n(C)c1C	none (no result: STAT3 inh-1, STAT3 activator, PPC-1+TRAIL kill, STAT1 inh)
c1ccc(-c2nnc(NC3=NCCC3)o2)cc1	STAT3 inh-1 44, HSP90 inh 17 | STAT3 inh-2 inactive | NFkB inh STAT3ct inactive | STAT1 inh STAT3c inactive
COC(=O)c1ccc(C)c(NC(=O)CN2C(=O)c3ccccc3S2(=O)=O)c1	none
Cc1cccc(Nc2nc(-c3c(C)nc4ccccn34)cs2)c1	STAT3 inh-1 58 | STAT3 inh-2 62 | NFkB inh STAT3ct 18 | STAT1 inh STAT3c inactive
CCOC(=O)C(=NC(C)C)NNc1cc(Cl)ccc1Cl	none
O=C(CCc1ccccc1)NCCSCc1c(F)cccc1Cl	none
c1ccc(CC2CCN(c3ncnc4sccc34)CC2)cc1	STAT3 inh-1 83 | STAT3 inh-2 79 | NFkB inh STAT3ct inactive | STAT1 inh STAT3c inactive
Cc1nn(Cc2c(Cl)cccc2Cl)c(Cl)c1/C=C/C(=O)OCC(=O)NCC(F)(F)F	none
O=c1[nH]n(-c2ccc(F)cc2)c2ncccc12	none
CCN(Cc1ccccc1)C(=O)c1ccc(Cl)cc1[N+](=O)[O-]	none
COc1ccc(-c2ccc3ccccc3n2)cc1	STAT3 inh-1 55.0, C8 TRAIL sens 57.5 | STAT3 inh-2 inactive | NFkB inh STAT3ct inactive | STAT1 inh STAT3c inactive
O=C(C1CC1)N1CCC(c2nc(-c3ccc(S(=O)(=O)NCC4CCCO4)cc3)no2)CC1 (stereo not given)	STAT3 inh-1 50.6 | STAT3 inh-2 55.5 | NFkB inh STAT3ct 14.6 | STAT1 inh STAT3c inactive
COc1ccc(Cl)cc1NC(=O)C(C)Sc1nncn1C (stereo not given)	none
COc1ccc(/C=N/NC(=S)Nc2cccc(C(=O)O)c2)cc1	STAT3 inh-1 77.7 | STAT3 inh-2 52.2 | NFkB inh STAT3ct inactive | STAT1 inh STAT3c inactive
Cc1ccc(-n2c(C)nc3c(cnn3-c3ccc(F)cc3)c2=O)cc1	STAT3 inh-1 53.0 | STAT3 inh-2 inactive | NFkB inh STAT3ct inactive | STAT1 inh STAT3c inactive
CN(C)c1ccc(-c2n(C)c3ccccc3[n+]2C)cc1	STAT3 inh-1 74.4 | STAT3 inh-2 64.9 | NFkB inh STAT3ct inactive | STAT1 inh STAT3c 24.3
O=C(Nc1ccc(SC(F)F)cc1)c1ccc2nccnc2c1	STAT3 inh-1 48.2 | STAT3 inh-2 inactive | NFkB inh STAT3ct inactive | STAT1 inh STAT3c inactive
O=C(O)[C@@H]1CCCC[C@@H]1C(=O)N1CCc2ccccc2C1CN1C(=O)c2ccccc2C1=O (stereo not given in full)	STAT3 inh-1 59 | STAT3 inh-2 53 | NFkB inh STAT3ct 19 | STAT1 inh STAT3c 23
O=[N+]([O-])c1ccc(C[n+]2cccc3c4ccccc4ccc32)cc1	none
c1csc(-c2ccc3ccccc3n2)c1	none
Cc1cc(Br)c(NC(=O)CCl)c(Br)c1	none
Cc1cc(C(=O)COc2cccnc2[N+](=O)[O-])c(C)n1-c1ccccc1	STAT3 inh-1 59.9 | STAT3 inh-2 inactive | NFkB inh STAT3ct inactive | STAT1 inh STAT3c inactive
Clc1ccc(OCc2cc(-c3ccccc3)no2)c(Cl)c1	STAT3 inh-1 76 | STAT3 inh-2 46 | NFkB inh STAT3ct inactive | STAT1 inh STAT3c inactive
COc1ccc(CNc2cc(C)nc3ncnn23)c(OC)c1	STAT3 inh-1 67.0 | STAT3 inh-2 52.1 | NFkB inh STAT3ct 16.7 | STAT1 inh STAT3c 17.4
CCCNC(=O)c1cc2c3ccccc3n(C)c2s1	none
COCCN(C(=O)c1ccc(-c2ccc(Cl)cc2)o1)c1c(N)n(CC(C)C)c(=O)[nH]c1=O	none (no result: STAT3 inh-1, STAT3 activator, PPC-1+TRAIL kill, HSP90 inh, STAT1 inh)
CC(C)c1cc(NC(=O)CCl)on1	STAT3 inh-1 53 | STAT3 inh-2 inactive | NFkB inh STAT3ct inactive | STAT1 inh STAT3c inactive
COCCn1c(SCCCC(=O)c2ccc(Br)cc2)nnc1-c1ccncc1	STAT3 inh-1 53 | STAT3 inh-2 45 | NFkB inh STAT3ct 13 | STAT1 inh STAT3c inactive
O=C(Nc1nc2ccccc2[nH]1)c1cccc([N+](=O)[O-])c1	none
Cc1c(C(=O)Nc2ccccc2)csc1-c1ccccc1	STAT3 inh-1 55.4, C8 TRAIL sens 66.9 | STAT3 inh-2 inactive | NFkB inh STAT3ct inactive | STAT1 inh STAT3c inactive
COc1ccc(NC(=O)NNC(=O)c2ccc3ccccc3c2O)cc1OC	none (no result: STAT3 inh-1, STAT3 activator, PPC-1+TRAIL kill, STAT1 inh)
O=C(Nc1nc2ccccc2[nH]1)c1ccc([N+](=O)[O-])cc1	STAT3 inh-1 55, C8 TRAIL sens 51 | STAT3 inh-2 inactive | NFkB inh STAT3ct inactive | STAT1 inh STAT3c inactive
Cn1c(CN2CCCCC2)nc2cc(NC(=O)c3ccc(Cl)cc3)ccc21	STAT3 inh-1 69.5 | STAT3 inh-2 69.8 | NFkB inh STAT3ct 22.7 | STAT1 inh STAT3c inactive
CN(C)c1cccc(C(=O)N/N=C/c2ccoc2)c1	none (no result: STAT3 inh-1, STAT3 activator, PPC-1+TRAIL kill, HSP90 inh, STAT1 inh)
